pIC50: −log10 of the molar value. Calls of active or inactive are those of the source. The rule behind the calls is not given here.
Experiments:
[1] = molecular target: T1, Nucleotide-binding oligomerization domain-containing protein 1 (Homo sapiens) (UniProt Q9Y239); experiment: Antagonist activity at human NOD1 expressed in HEK293 cells assessed as reduction in C12-iE-DAP-induced NF-kappaB activation at 10 uM preincubated for 1 hr followed by C12-iE-DAP stimulation and measured after 18 hrs by SEAP reporter gene based spectrophotometric analysis; assay type: cell-based; details: time 19.0 hrs
T1 sequence (whole entry): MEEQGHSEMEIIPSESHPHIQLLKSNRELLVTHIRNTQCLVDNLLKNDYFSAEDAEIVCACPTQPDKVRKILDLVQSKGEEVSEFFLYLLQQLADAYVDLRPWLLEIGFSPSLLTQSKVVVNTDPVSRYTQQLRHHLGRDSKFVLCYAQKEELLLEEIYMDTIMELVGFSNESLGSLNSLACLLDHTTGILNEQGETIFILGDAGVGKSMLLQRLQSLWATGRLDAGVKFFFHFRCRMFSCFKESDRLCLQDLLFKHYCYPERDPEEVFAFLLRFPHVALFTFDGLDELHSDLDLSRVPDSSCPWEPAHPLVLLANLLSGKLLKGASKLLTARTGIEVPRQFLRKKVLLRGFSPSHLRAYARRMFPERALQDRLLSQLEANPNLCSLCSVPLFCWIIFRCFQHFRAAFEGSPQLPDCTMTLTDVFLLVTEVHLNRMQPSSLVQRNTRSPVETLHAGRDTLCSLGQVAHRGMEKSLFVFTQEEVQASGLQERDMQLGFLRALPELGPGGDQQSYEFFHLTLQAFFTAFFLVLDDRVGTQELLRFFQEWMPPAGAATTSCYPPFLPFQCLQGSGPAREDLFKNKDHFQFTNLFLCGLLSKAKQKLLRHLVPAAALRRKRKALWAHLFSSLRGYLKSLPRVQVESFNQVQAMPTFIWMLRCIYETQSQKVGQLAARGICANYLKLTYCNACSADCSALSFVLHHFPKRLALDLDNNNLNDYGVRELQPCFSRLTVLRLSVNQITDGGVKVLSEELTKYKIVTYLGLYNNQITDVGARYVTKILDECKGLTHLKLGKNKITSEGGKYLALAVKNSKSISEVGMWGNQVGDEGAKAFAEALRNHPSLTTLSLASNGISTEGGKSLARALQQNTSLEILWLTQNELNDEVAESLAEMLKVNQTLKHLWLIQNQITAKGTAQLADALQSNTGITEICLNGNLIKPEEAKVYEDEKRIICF
Method in brief: (§1)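 HEK-Blue NOD1 or NOD2 reporter cells (5 × 10^5 cells/mL, passages 7–12) pre-treated 1 h with 10 µM compound. Then 100 nM C12-iE-DAP (NOD1) or 2 µM MDP (NOD2) for 18 h at 37 °C, 5% CO2. Secreted SEAP read at 620 nm. DMSO ≤0.1% vehicle control. Duplicates, three biological replicates.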

[2] = molecular target: T2, Nucleotide-binding oligomerization domain-containing protein 2 (Homo sapiens, UniProt Q9HC29); experiment: Antagonist activity at human NOD2 expressed in HEK293 cells assessed as reduction in MDP-induced NF-kappaB activation at 10 uM preincubated for 1 hr followed by MDP stimulation and measured after 18 hrs by SEAP reporter gene based spectrophotometric analysis; assay type: cell-based; details: time 19.0 hrs; method in brief: as §1
T2 sequence (Q9HC29 whole entry, the tested form may be a part): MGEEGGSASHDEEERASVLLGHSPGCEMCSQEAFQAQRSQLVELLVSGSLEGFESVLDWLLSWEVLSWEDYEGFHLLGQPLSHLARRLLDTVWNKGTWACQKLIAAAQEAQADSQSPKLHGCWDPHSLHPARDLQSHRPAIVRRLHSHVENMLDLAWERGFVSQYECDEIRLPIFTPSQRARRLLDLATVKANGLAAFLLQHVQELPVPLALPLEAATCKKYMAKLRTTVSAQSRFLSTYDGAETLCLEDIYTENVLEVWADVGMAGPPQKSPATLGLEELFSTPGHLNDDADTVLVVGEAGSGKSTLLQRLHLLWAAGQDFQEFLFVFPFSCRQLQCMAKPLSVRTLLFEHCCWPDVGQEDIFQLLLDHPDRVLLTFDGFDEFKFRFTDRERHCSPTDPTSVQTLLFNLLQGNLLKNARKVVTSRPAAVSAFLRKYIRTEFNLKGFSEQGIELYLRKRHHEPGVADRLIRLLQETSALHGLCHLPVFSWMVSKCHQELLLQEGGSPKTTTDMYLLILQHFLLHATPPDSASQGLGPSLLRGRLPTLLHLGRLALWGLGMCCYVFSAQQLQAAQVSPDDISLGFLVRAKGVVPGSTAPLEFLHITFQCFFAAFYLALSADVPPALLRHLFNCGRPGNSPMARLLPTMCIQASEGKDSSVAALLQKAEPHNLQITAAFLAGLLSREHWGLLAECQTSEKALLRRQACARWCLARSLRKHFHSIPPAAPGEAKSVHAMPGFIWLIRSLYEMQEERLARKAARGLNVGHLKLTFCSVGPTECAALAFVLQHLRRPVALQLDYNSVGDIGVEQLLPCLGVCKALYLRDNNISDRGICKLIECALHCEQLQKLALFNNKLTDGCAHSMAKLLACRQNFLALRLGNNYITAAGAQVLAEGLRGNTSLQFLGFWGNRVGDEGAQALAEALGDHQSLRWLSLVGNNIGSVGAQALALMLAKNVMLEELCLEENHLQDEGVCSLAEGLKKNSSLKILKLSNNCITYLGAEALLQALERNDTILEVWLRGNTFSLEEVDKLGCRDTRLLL

HEK293 [3] = experiment: Cytotoxicity against human HEK293 cells expressing human NOD1 assessed as reduction in metabolic activity at 20 uM incubated for 18 hrs by MTS assay; assay type: ADME, cell-based; details: hek293, 18 h
Method in brief: (§2)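 HEK-Blue NOD1 or NOD2 cells seeded at 1 × 10^4 cells/well in triplicate. Treated 18 h with 20 µM compound or 0.1% DMSO vehicle. Metabolic activity read by MTS (CellTiter 96 AQueous One) and expressed relative to vehicle control. Mean ± SD of three biological replicates.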

HEK293 [4] = experiment: Cytotoxicity against human HEK293 cells expressing human NOD2 assessed as reduction in metabolic activity at 20 uM incubated for 18 hrs by MTS assay; assay type: ADME, cell-based; details: hek293, 18 h; method in brief: as §2
THP-1 [5] = experiment: Antagonist activity at NOD1/TLR4 in human THP-1 cells assessed as reduction in C12-iE-DAP/LPS-induced TNF-alpha secretion at 20 uM preincubated for 1 hr followed by C12-iE-DAP/LPS stimulation and measured after 20 hrs by ELISA; assay type: cell-based; details: time 21.0 hrs
Method in brief: (§3)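 Synergy setting in THP-1 cells: 1 h pre-treatment with 20 µM compound, then 10 µM MDP or C12-iE-DAP plus 1 ng/mL E. coli O127:B8 LPS for 20 h. Supernatant TNF-α by sandwich ELISA, detection limit 4 pg/mL. DMSO vehicle ≤0.2%. Duplicates from three independent experiments, mean ± SD, Dunnett test against agonist+LPS-treated cells.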

THP-1 [6] = experiment: Antagonist activity at NOD2/TLR4 in human THP-1 cells assessed as reduction in MDP/LPS-induced TNF-alpha secretion at 20 uM preincubated for 1 hr followed by MDP/LPS stimulation and measured after 20 hrs by ELISA; assay type: cell-based; details: filed as antagonist, time 21.0 hrs; method in brief: as §3
THP-1 [7] = experiment: Cytotoxicity against human THP-1 cells assessed as […] dehydrogenase leakage at 20 uM incubated for 18 hrs; assay type: cell-based; details: thp-1, 18 h
Method in brief: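 THP-1 cells treated 18 h with compound at up to 20 µM. Lactate dehydrogenase released into cell-free supernatant measured with a colorimetric kit, results given as OD.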

[8] = molecular target: T3, Nucleotide-binding oligomerization domain-containing protein 1 (Homo sapiens, UniProt Q9Y239); experiment: Antagonist activity at human NOD1 expressed in HEK293 cells assessed as reduction in C12-iE-DAP-induced NF-kappaB activation preincubated for 1 hr followed by C12-iE-DAP stimulation and measured after 18 hrs by SEAP reporter gene based spectrophotometric analysis; assay type: cell-based
T3 sequence (Q9Y239 whole entry): T1 sequence (whole entry)

THP-1 [9] = experiment: Antagonist activity at NOD in human THP-1 cells assessed as increase in TNF-alpha secretion at 20 uM; assay type: cell-based
Method in brief: (§4)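 THP-1 cells at 10^6 cells/mL in RPMI 1640 with 10% heat-inactivated FCS, passages 3–12, exposed to 20 µM compound alone (no NOD agonist). IL-8 and TNF-α in cell-free supernatants measured by sandwich ELISA, reported in pg/mL. Detection limits were 15.6 pg/mL for IL-8 and 4 pg/mL for TNF-α. DMSO vehicle control, not above 0.2% final.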

[10] = molecular target: T2, Nucleotide-binding oligomerization domain-containing protein 2; experiment: Antagonist activity at human NOD2 expressed in HEK293 cells assessed as reduction in MDP-induced NF-kappaB activation preincubated for 1 hr followed by MDP stimulation and measured after 18 hrs by SEAP reporter gene based spectrophotometric analysis; assay type: cell-based; details: for pIC50: read-out: IC50
Method in brief: (§5)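 Dose–response in HEK-Blue NOD2 and NOD1 cells (5 × 10^5 cells/mL): 1 h pre-treatment with 0.3125–20 µM antagonist, then 2 µM MDP or 100 nM C12-iE-DAP respectively, 18 h incubation. SEAP absorbance read at 620 nm. IC50 fitted by non-linear regression. Duplicates, three biological replicates, DMSO ≤0.1%.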

THP-1 [11] = experiment: Antagonist activity at NOD in human THP-1 cells assessed as increase in IL-8 secretion at 20 uM; assay type: cell-based; method in brief: as §4
[12] = molecular target: T1, Nucleotide-binding oligomerization domain-containing protein 1 (Homo sapiens); experiment: Antagonist activity at NOD1 in human THP-1 cells assessed as reduction in C12-iE-DAP-induced IL-8 secretion at 20 uM preincubated for 1 hr followed by C12-iE-DAP stimulation and measured after 20 hrs by ELISA; assay type: cell-based; details: filed as antagonist, time 21.0 hrs
Method in brief: (§6)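 THP-1 cells at 10^6 cells/mL in 24-well cultures, passages 3–12. Pre-treated 1 h with 20 µM compound, then 10 µM MDP (NOD2) or 10 µM C12-iE-DAP (NOD1) added, 20 h at 37 °C, 5% CO2. Triplicate wells, DMSO ≤0.2% as vehicle control. Supernatant IL-8 by sandwich ELISA, detection limit 15.6 pg/mL. Mean ± SD of duplicates from three independent experiments, Dunnett test.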

[13] = molecular target: T2, Nucleotide-binding oligomerization domain-containing protein 2; experiment: Antagonist activity at NOD2 in human THP-1 cells assessed as reduction in MDP-induced IL-8 secretion at 20 uM preincubated for 1 hr followed by MDP stimulation and measured after 20 hrs by ELISA; assay type: cell-based; details: filed as antagonist, time 21.0 hrs; method in brief: as §6
Homo sapiens = species: Homo sapiens; experiment: Selectivity index, ratio of IC50 for antagonist activity at human NOD1 expressed in HEK293 cells assessed as reduction in […] induced NF-kappaB activation preincubated for 1 hr followed by C12-iE-DAP stimulation and measured after 18 hrs by SEAP reporter gene based spectrophotometric analysis to IC50 for antagonist activity at human NOD2 cells expressed in HEK293 cells assessed as reduction in MDP induced NF-kappaB activation preincubated for 1 hr followed by […] stimulation and measured after 18 hrs by SEAP reporter gene based spectrophotometric analysis; assay type: cell-based; method in brief: as §5

| Activity [1] | Activity [2] | SMILES | Activity (HEK293 [3]) | Activity (HEK293 [4]) | Activity ([1]; filed as antagonist) | pIC50 [8] | pIC50 [10] | Activity ([2]; filed as antagonist) | further results |
| --- | --- | --- | --- | --- | --- | --- | --- | --- | --- |
| inactive | inactive | O=C(Cn1c(CCNC(=O)c2ccncc2)nc2ccccc21)Nc1ccc2c(c1)CCC2 | Non-Toxic | Non-Toxic | – | – | – | – | – |
| – | – | O=C(Cn1c(CCCNC(=O)c2ccccc2)nc2ccccc21)Nc1ccc2c(c1)CCC2 | Non-Toxic | Non-Toxic | Active | 4.75 | 5.24 | Active | Activity (THP-1 [5]): inactive; Activity (THP-1 [6]): Active; Activity (THP-1 [7]): Non-Toxic; Activity (THP-1 [9]): inactive; Activity (THP-1 [11]): inactive; Activity [12]: Active; Activity [13]: Active |
| inactive | inactive | O=C(Cn1c(CNC(=O)c2ccccc2)nc2ccccc21)Nc1ccc2c(c1)CCC2 | Non-Toxic | Non-Toxic | – | – | – | – | – |
| – | – | CN(CCCc1nc2ccccc2n1CC(=O)Nc1ccc2c(c1)CCC2)S(=O)(=O)c1ccccc1 | Non-Toxic | Non-Toxic | – | 5.78 | 5.29 | – | – |
| – | – | O=C(CCc1nc2ccccc2n1CC(=O)Nc1ccc2c(c1)CCC2)Nc1ccccc1 | Non-Toxic | Non-Toxic | Active | 4.91 | 5.06 | Active | – |
| – | – | CN(C)c1cccc2c(S(=O)(=O)NCCc3nc4ccccc4n3CC(=O)Nc3ccc4c(c3)CCC4)cccc12 | Non-Toxic | Non-Toxic | Active | 5.57 | 5.21 | Active | Activity (THP-1 [5]): inactive; Activity (THP-1 [6]): Active; Activity (THP-1 [7]): Non-Toxic; Activity (THP-1 [9]): inactive; Activity (THP-1 [11]): inactive; Activity [12]: Active; Activity [13]: Active |
| inactive | inactive | O=C(Cn1c(CCNC(=O)c2cccnc2)nc2ccccc21)Nc1ccc2c(c1)CCC2 | Non-Toxic | Non-Toxic | – | – | – | – | IC50 ([10]; hek293): Not Active |
| – | – | O=C(Cn1c(CCCNS(=O)(=O)c2ccccc2)nc2ccccc21)Nc1ccc2c(c1)CCC2 | Non-Toxic | Non-Toxic | – | 5.03 | 5.29 | – | – |
| – | – | Cc1ccc(S(=O)(=O)n2c(N)nc3ccccc32)cc1 | Non-Toxic | Non-Toxic | Active | – | – | – | Activity (THP-1 [5]; filed as antagonist): Active; Activity [12]: Active |
| – | – | O=C(Cn1c(CCNS(=O)(=O)c2cccnc2)nc2ccccc21)Nc1ccc2c(c1)CCC2 | Non-Toxic | Non-Toxic | Active | 4.49 | 4.79 | Active | – |
| – | – | CN(CCc1nc2ccccc2n1CC(=O)Nc1ccc2c(c1)CCC2)S(=O)(=O)c1ccccc1 | Non-Toxic | Non-Toxic | – | 5.59 | 6.20 | – | – |
| – | – | O=C(Cn1c(CCNCc2ccccc2)nc2ccccc21)Nc1ccc2c(c1)CCC2 | Toxic | Toxic | Active | 4.51 | 5.32 | Active | – |
| inactive | inactive | Cl.O=C(Cn1c(CCNC(=O)C2CCNCC2)nc2ccccc21)Nc1ccc2c(c1)CCC2 | Non-Toxic | Non-Toxic | – | – | – | – | – |
| – | – | O=C(Cn1c(CCNC(=O)c2ccccc2)nc2ccccc21)Nc1ccc2c(c1)CCC2 | Non-Toxic | Non-Toxic | Active | 4.56 | 5.21 | Active | Ratio IC50 (Homo sapiens): 4.5; Activity [13]: Active |
| – | – | CC(C)(C)OC(=O)N1CCC(C(=O)NCCc2nc3ccccc3n2CC(=O)Nc2ccc3c(c2)CCC3)CC1 | Non-Toxic | Non-Toxic | Active | 4.88 | 4.97 | Active | – |
| – | – | CN(C)c1cccc2c(S(=O)(=O)N(C)CCc3nc4ccccc4n3CC(=O)Nc3ccc4c(c3)CCC4)cccc12 | Non-Toxic | Non-Toxic | – | 5.51 | < 4.70 | – | – |

| SMILES | Activity [1] | Activity [2] | Activity (HEK293 [3]) | Activity (HEK293 [4]) | Activity ([1]; filed as antagonist) | pIC50 [8] | pIC50 [10] | Activity ([2]; filed as antagonist) | further results |
| --- | --- | --- | --- | --- | --- | --- | --- | --- | --- |
| O=C(Cc1ccncc1)NCCc1nc2ccccc2n1CC(=O)Nc1ccc2c(c1)CCC2 | inactive | inactive | Non-Toxic | Non-Toxic | – | 4.37 | 4.59 | – | – |
| O=C(Cn1c(CCNCc2ccncc2)nc2ccccc21)Nc1ccc2c(c1)CCC2 | inactive | inactive | Non-Toxic | Non-Toxic | – | 4.56 | 4.64 | – | – |

From ChEMBL document CHEMBL4765256, “Structural features and functional activities of benzimidazoles as NOD2 antagonists” (Eur J Med Chem, 2020)
